Experimental findings from ChEMBL document CHEMBL5338825, “Structure-Based Discovery of Inhibitors of the SARS-CoV-2 Nsp14 N7-Methyltransferase” (J Med Chem, 2023) are described below.

For assay [1], the target named is Histone-lysine N-methyltransferase NSD3 (Homo sapiens) (UniProt Q9BZ95). As to the kind of experiment: Inhibition of human NSD3 using chicken nucleosome and 3H-SAM as substrate at 10 uM incubated for 1 hrs by TopCount scintillation proximity assay relative to control. In a few lines: (§1)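 Human methyltransferase panel, radiometric assays. Each compound tested at a single 10 μM concentration in triplicate. Enzymes inhibited by more than 50% were taken on to concentration–response.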
In general terms: Scintillation proximity formats need no separation of bound from free tracer.

For the next assay, the system named is Bacteria. As to the kind of experiment: Inhibition of beta-lactamase AmpC (unknown origin) pre-incubated with compound for 5 mins followed by substrate addition and measured after 1.5 mins by absorbance based plate reader analysis. The note with it: time 6.5 min. In a few lines: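 AmpC at 2 nM preincubated 5 min with compound at room temperature in 50 mM KPi, pH 7.0, with 1% v/v DMSO. Started with 50 μM CENTA (read at 405 nm) or 50 μM nitrocefin (read at 490 nm), monitored 1 min 30 s. Initial rate taken as % of DMSO control. Top concentration in triplicate; eight-point half-log curves in triplicate where inhibition exceeded 40%.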

Assay [2] has as its target N-lysine methyltransferase SMYD2 (Homo sapiens) (UniProt Q9NRG4). As to the kind of experiment: Inhibition of human SMYD2 using biotin-tagged p53 and 3H-SAM as substrate at 10 uM incubated for 1 hrs by TopCount scintillation proximity assay relative to control. The procedure, abridged: (§2)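 Selectivity panel against human SAM-dependent methyltransferases, radiometric format. Single test concentration of 10 μM, triplicate, read as percent inhibition.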

The target in assay [3] is Histone-lysine N-methyltransferase SETD7 (Homo sapiens) (UniProt Q8WTS6). The assay is described as follows: Inhibition of human SETD7 using biotin-tagged Histone H3 and 3H-SAM as substrate at 10 uM incubated for 1 hrs by TopCount scintillation proximity assay relative to control. The procedure, abridged: as §2
Chain of Histone-lysine N-methyltransferase SETD7 (Homo sapiens) (Q8WTS6 whole entry): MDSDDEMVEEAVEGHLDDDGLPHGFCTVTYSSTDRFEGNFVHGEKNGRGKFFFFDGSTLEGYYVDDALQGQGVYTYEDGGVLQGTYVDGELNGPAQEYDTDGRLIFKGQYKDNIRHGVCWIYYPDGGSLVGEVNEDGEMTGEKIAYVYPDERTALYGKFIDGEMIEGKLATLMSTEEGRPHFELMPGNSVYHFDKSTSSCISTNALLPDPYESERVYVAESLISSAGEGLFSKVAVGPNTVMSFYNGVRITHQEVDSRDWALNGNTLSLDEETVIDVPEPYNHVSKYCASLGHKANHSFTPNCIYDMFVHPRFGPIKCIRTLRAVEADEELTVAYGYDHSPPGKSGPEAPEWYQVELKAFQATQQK
Assay [4] concerns the target Histone-lysine N-methyltransferase SETDB1 (Homo sapiens) (UniProt Q15047). The assay is described as follows: Inhibition of human SETDB1 using biotin-tagged Histone H3 and 3H-SAM as substrate at 10 uM incubated for 1 hrs by TopCount scintillation proximity assay relative to control. The procedure, abridged: as §2
For assay [5], the target named is Protein arginine N-methyltransferase 7 (Homo sapiens) (UniProt Q9NVM4). As to the kind of experiment: Inhibition of human PRMT7 using biotin-tagged Histone H2B and 3H-SAM as substrate at 10 uM incubated for 1 hrs by TopCount scintillation proximity assay relative to control. In a few lines: as §1
Chain of Protein arginine N-methyltransferase 7 (Homo sapiens) (Q9NVM4 whole entry): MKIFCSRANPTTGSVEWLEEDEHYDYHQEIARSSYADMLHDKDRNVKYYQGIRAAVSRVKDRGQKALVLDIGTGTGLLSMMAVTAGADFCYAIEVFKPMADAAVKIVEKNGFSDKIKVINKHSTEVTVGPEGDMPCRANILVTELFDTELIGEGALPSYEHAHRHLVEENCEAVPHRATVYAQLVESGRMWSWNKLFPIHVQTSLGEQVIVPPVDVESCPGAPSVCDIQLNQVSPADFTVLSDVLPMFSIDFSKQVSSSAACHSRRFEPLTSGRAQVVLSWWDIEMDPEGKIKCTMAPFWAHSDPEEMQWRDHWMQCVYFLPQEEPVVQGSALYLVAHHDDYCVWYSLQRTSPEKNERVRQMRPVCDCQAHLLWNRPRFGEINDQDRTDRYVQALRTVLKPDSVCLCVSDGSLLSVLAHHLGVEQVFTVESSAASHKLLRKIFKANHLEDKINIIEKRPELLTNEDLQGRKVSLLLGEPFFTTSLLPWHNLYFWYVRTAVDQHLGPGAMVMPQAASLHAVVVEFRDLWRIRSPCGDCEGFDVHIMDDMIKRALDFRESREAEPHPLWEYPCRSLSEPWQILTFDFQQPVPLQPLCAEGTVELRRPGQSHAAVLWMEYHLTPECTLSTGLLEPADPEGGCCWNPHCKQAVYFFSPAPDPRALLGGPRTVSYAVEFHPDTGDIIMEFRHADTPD
Assay [6] has as its target Histone-lysine N-methyltransferase ASH1L (Homo sapiens) (UniProt Q9NR48). As to the kind of experiment: Inhibition of human ASH1L using chicken nucleosome and 3H-SAM as substrate at 10 uM incubated for 1 hrs by TopCount scintillation proximity assay relative to control. The procedure, abridged: as §1
Assay [7] addresses Histone-lysine N-methyltransferase 2C (Homo sapiens) (UniProt Q8NEZ4). As to the kind of experiment: Inhibition of human MLL3 using biotin-tagged Histone H3 and 3H-SAM as substrate at 10 uM incubated for 1 hrs by TopCount scintillation proximity assay relative to control. In a few lines:
as §1

Assay [8] addresses Histone-lysine N-methyltransferase SMYD3 (Homo sapiens) (UniProt Q9H7B4). As to the kind of experiment: Inhibition of human SMYD3 using biotin-tagged MAP3K2 and 3H-SAM as substrate at 10 uM incubated for 1 hrs by TopCount scintillation proximity assay relative to control. The procedure, abridged:
as §2

Assay [9] is filed under the species Homo sapiens. The assay is described as follows: Inhibition of MDH (unknown origin) using oxaloacetic acid as substrate preincubated with compound for 5 mins followed by substrate addition and measured after 1.5 min in the presence of NADH by absorbance based plate reader analysis. As to conditions: time 6.5 min. The procedure, abridged:
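MDH assay at room temperature in 50 mM KPi, pH 7.0, with 1% v/v DMSO final. Compound preincubated 5 min with 2 nM enzyme. Reaction started with 200 μM NADH plus 200 μM oxaloacetic acid, and absorbance followed at 340 nm for 1 min 30 s. Initial rate divided by the DMSO control rate. Single top concentration in triplicate; eight-point half-log curves in triplicate where inhibition exceeded 40%.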

In assay [10] the target is Protein arginine N-methyltransferase 6 (Homo sapiens) (UniProt Q96LA8). The assay is described as follows: Inhibition of human PRMT6 using biotin-tagged Histone H4 and 3H-SAM as substrate at 10 uM incubated for 1 hrs by TopCount scintillation proximity assay relative to control. In a few lines: as §1
Chain of Protein arginine N-methyltransferase 6 (Homo sapiens) (Q96LA8 whole entry, looked up): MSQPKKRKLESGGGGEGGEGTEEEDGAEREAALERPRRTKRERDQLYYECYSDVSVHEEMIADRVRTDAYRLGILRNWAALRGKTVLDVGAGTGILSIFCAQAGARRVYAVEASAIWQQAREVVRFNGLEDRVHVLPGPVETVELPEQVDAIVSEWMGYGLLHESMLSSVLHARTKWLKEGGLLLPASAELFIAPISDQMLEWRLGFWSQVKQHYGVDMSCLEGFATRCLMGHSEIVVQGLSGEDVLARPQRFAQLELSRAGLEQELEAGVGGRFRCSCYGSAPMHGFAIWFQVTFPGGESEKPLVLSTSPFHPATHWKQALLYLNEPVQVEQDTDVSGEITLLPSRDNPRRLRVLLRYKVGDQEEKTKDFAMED
Assay [11] concerns the target Histone-lysine N-methyltransferase PRDM9 (Homo sapiens) (UniProt Q9NQV7). As to the kind of experiment: Inhibition of human PRDM9 using biotin-tagged Histone H3 and 3H-SAM as substrate at 10 uM incubated for 1 hrs by TopCount scintillation proximity assay relative to control. The procedure, abridged:
as §1

Assay [12] concerns the target Histone-lysine N-methyltransferase, H3 lysine-79 specific (Homo sapiens, UniProt Q8TEK3). The assay is described as follows: Inhibition of human DOT1L using chicken nucleosome and 3H-SAM as substrate at 10 uM incubated for 1 hrs by TopCount scintillation proximity assay relative to control. In a few lines:
as §1

Assay [13] has as its target Protein arginine N-methyltransferase 9 (Homo sapiens) (UniProt Q6P2P2). The assay is described as follows: Inhibition of human PRMT9 using biotin-tagged SAP145 and 3H-SAM as substrate at 10 uM incubated for 1 hrs by TopCount scintillation proximity assay relative to control. The procedure, abridged: as §1
The target in assay [14] is RNA 5'-monophosphate methyltransferase (Homo sapiens) (UniProt Q7Z5W3). The assay is described as follows: Inhibition of human BCDIN3D using biotin-tagged microRNA-145 and 3H-SAM as substrate at 10 uM incubated for 1 hrs by TopCount scintillation proximity assay relative to control. The procedure, abridged: as §1
Chain of RNA 5'-monophosphate methyltransferase (Homo sapiens) (Q7Z5W3 whole entry): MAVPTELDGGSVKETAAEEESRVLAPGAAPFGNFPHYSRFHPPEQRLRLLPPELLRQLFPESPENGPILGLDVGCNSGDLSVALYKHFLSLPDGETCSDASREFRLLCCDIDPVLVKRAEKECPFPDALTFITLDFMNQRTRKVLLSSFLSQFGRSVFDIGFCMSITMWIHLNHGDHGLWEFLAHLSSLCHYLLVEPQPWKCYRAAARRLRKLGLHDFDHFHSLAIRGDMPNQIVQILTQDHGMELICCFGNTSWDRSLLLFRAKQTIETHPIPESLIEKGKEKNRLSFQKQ
The target in assay [15] is Replicase polyprotein 1ab (Severe acute respiratory syndrome coronavirus 2) (UniProt P0DTD1). The assay is described as follows: Non-covalent inhibition of N-terminal 6His/SUMO-tagged SARS-CoV-2 NSP14 expressed in Escherichia coli Rosetta 2 (DE3) PlysS cells using 5'GpppACCCCCCCCC-Biotin 3' and 3H-SAM as substrates incubated for 30 mins by TopCount scintillation proximity assay. In a few lines:
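Radiometric N7-MTase assay tracking [3H]-methyl transfer from SAM onto the cap of […] RNA, run with 0.01% v/v Triton X-100. Concentration–response in triplicate to give IC50.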

In assay [16] the target is N-lysine methyltransferase KMT5A (Homo sapiens) (UniProt Q9NQR1). The assay is described as follows: Inhibition of human SETD8 using biotin-tagged Histone H4 and 3H-SAM as substrate at 10 uM incubated for 1 hrs by TopCount scintillation proximity assay relative to control. The procedure, abridged: as §2
Assay [17] has as its target Protein arginine N-methyltransferase 3 (Homo sapiens, UniProt O60678). As to the kind of experiment: Inhibition of human PRMT3 using biotin-tagged Histone H4 and 3H-SAM as substrate at 10 uM incubated for 1 hrs by TopCount scintillation proximity assay relative to control. The procedure, abridged:
as §1

Assay [18] has as its target Protein arginine N-methyltransferase 1 (Homo sapiens, UniProt Q99873). As to the kind of experiment: Inhibition of human PRMT1 using biotin-tagged Histone H4 and 3H-SAM as substrate at 10 uM incubated for 1 hrs by TopCount scintillation proximity assay relative to control. In a few lines:
as §1

The target of assay [19] is Histone-lysine N-methyltransferase KMT5B (Homo sapiens) (UniProt Q4FZB7). The assay is described as follows: Inhibition of human SUV420H1 using Biotin-tagged H4K20me1 and 3H-SAM as substrate at 10 uM incubated for 1 hrs by TopCount scintillation proximity assay relative to control. The procedure, abridged: as §2
Chain of Histone-lysine N-methyltransferase KMT5B (Homo sapiens) (Q4FZB7 whole entry, looked up): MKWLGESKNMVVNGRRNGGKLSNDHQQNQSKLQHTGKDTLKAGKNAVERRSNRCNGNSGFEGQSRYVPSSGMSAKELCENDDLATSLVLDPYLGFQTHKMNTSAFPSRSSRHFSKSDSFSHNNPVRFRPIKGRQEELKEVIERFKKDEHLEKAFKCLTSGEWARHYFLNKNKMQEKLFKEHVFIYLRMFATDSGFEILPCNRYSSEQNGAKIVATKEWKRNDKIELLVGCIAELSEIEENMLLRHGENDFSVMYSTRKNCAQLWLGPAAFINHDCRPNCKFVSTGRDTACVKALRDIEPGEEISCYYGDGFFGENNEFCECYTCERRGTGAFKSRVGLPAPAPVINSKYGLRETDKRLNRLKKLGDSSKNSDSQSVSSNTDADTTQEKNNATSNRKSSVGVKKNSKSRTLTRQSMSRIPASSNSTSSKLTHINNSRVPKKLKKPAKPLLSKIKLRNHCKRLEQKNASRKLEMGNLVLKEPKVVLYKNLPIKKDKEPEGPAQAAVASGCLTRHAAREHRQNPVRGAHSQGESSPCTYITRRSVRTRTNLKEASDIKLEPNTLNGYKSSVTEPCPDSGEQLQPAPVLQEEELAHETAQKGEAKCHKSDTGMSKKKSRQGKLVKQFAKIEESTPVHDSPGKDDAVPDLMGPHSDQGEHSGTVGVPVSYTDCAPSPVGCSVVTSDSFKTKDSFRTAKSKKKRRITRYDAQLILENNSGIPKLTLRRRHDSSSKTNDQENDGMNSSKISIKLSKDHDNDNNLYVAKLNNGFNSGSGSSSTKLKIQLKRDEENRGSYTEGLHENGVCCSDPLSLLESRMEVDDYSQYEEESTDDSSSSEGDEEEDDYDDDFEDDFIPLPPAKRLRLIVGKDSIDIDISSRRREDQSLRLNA
The species entered for assay [20] is Homo sapiens. As to the kind of experiment: Inhibition of human EZH2 using biotin-tagged Histone H3 and 3H-SAM as substrate at 10 uM incubated for 1 hrs by TopCount scintillation proximity assay relative to control. In a few lines:
as §1

Calls of active or inactive are those of the source. No cut-off for these calls is given here.

Chain of Histone-lysine N-methyltransferase, H3 lysine-79 specific (Q8TEK3 whole entry, looked up): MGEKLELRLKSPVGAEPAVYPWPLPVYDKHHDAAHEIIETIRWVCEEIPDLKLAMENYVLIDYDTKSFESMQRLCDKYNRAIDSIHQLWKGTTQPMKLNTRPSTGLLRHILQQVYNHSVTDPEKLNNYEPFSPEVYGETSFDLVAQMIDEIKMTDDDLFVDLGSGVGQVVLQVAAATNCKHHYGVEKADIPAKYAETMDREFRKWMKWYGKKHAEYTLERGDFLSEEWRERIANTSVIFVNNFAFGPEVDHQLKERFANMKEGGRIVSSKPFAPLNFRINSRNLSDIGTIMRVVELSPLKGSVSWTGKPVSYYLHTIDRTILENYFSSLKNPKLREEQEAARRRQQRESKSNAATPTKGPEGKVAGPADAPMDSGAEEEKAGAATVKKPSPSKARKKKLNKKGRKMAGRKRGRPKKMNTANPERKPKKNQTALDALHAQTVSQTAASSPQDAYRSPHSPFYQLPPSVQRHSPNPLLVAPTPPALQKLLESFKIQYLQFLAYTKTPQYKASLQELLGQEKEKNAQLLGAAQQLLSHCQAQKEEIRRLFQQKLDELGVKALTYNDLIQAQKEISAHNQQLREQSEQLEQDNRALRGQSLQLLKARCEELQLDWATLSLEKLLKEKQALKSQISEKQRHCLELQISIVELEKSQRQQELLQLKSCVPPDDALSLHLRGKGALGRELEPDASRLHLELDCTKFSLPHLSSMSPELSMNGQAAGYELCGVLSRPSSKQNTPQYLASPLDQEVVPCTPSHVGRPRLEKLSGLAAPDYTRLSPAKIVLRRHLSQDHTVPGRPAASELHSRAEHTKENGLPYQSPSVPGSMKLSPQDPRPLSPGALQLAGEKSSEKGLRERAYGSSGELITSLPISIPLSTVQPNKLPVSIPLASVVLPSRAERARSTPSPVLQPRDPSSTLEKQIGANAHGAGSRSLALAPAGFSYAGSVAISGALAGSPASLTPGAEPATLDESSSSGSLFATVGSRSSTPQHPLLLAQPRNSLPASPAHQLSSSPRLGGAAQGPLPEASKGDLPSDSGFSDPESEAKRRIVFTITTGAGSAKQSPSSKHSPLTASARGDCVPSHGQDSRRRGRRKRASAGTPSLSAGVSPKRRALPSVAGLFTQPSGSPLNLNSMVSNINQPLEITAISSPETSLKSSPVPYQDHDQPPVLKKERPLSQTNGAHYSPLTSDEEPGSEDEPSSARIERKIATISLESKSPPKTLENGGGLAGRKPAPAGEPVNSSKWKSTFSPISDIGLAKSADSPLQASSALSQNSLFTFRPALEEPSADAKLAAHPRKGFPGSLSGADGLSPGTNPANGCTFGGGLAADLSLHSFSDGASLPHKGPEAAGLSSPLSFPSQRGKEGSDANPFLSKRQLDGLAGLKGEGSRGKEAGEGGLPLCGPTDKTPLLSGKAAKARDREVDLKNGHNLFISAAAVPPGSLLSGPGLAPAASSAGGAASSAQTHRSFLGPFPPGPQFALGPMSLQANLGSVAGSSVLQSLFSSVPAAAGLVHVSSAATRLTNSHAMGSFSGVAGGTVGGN
Chain of Protein arginine N-methyltransferase 1 (Q99873 whole entry, looked up): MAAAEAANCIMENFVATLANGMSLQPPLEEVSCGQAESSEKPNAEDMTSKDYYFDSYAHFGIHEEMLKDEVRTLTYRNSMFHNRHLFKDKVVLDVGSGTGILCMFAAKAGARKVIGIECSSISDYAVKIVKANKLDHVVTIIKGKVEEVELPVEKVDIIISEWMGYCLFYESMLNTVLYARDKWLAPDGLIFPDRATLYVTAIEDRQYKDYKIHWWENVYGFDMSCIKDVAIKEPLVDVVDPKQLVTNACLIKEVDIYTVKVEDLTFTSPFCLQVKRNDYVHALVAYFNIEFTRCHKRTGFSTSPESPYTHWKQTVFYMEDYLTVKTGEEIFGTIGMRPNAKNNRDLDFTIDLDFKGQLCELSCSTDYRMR
Chain of Protein arginine N-methyltransferase 3 (O60678 2-531 limits assumed): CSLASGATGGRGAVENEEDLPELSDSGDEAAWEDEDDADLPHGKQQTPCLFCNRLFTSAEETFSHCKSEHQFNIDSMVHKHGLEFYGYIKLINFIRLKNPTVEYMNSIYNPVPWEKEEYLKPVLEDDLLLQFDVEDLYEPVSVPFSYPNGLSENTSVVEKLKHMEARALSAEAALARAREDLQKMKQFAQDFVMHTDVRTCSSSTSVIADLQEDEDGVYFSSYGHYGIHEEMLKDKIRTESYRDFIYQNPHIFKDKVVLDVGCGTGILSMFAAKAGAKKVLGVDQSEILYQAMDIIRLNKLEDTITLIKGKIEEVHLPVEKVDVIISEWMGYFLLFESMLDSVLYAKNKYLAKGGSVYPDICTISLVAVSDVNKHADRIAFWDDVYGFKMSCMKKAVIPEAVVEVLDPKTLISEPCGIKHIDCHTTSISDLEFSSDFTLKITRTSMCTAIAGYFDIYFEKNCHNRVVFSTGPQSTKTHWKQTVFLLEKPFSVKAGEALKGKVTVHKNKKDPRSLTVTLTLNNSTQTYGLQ

As for `Cc1c(C(=O)/C=C/c2ccc(O)c([N+](=O)[O-])c2)c(C#N)c2n1CCC2`, the inhibition in assay [1], in assay [2], in [3], in assay [4], in assay [5] and in assay [6] was below 50% each time. The inhibition in assay [7], in assay [8], in [10], in assay [11], in assay [12] and in assay [13] was below 50% in each case. The inhibition (in assay [14]; in [16]; in assay [17]; in [18]; in assay [19]; in the assay listed under Homo sapiens [20]) was below 50% each time. The inhibition result (in the assay on Bacteria; in the assay filed under Homo sapiens [9]; in [15]) was “Active” throughout.
